26 compounds from ChEMBL document CHEMBL1221227, “Nanomolar potency pyrimido-pyrrolo-quinoxalinedione CFTR inhibitor reduces cyst size in a polycystic kidney disease model” (J Med Chem, 2009) can be followed below.

Experiment [1] deals with T1, Cystic fibrosis transmembrane conductance regulator (Homo sapiens, UniProt P13569). The experiment in a line: Inhibition of human CFTR expressed in rat FRT cells coexpressing halide indicator YFP-H148Q assessed as inhibition of halide influx at 25 uM preincubated for 15 mins by FLIPR. The experiment is classed as cell-based. The essentials:
(§1)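 FRT cells coexpressing human CFTR and YFP halide sensor, assayed 48 h after plating at confluence. After PBS washes, CFTR activated with 5 µM forskolin, 100 µM IBMX and 25 µM apigenin. Compound added 5 min later and incubated 15 min. Fluorescence read 2 s baseline, then 10 s after iodide-substituted PBS addition. Initial iodide influx rate obtained by nonlinear regression.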
Target sequence in this assay (P13569 whole entry, looked up): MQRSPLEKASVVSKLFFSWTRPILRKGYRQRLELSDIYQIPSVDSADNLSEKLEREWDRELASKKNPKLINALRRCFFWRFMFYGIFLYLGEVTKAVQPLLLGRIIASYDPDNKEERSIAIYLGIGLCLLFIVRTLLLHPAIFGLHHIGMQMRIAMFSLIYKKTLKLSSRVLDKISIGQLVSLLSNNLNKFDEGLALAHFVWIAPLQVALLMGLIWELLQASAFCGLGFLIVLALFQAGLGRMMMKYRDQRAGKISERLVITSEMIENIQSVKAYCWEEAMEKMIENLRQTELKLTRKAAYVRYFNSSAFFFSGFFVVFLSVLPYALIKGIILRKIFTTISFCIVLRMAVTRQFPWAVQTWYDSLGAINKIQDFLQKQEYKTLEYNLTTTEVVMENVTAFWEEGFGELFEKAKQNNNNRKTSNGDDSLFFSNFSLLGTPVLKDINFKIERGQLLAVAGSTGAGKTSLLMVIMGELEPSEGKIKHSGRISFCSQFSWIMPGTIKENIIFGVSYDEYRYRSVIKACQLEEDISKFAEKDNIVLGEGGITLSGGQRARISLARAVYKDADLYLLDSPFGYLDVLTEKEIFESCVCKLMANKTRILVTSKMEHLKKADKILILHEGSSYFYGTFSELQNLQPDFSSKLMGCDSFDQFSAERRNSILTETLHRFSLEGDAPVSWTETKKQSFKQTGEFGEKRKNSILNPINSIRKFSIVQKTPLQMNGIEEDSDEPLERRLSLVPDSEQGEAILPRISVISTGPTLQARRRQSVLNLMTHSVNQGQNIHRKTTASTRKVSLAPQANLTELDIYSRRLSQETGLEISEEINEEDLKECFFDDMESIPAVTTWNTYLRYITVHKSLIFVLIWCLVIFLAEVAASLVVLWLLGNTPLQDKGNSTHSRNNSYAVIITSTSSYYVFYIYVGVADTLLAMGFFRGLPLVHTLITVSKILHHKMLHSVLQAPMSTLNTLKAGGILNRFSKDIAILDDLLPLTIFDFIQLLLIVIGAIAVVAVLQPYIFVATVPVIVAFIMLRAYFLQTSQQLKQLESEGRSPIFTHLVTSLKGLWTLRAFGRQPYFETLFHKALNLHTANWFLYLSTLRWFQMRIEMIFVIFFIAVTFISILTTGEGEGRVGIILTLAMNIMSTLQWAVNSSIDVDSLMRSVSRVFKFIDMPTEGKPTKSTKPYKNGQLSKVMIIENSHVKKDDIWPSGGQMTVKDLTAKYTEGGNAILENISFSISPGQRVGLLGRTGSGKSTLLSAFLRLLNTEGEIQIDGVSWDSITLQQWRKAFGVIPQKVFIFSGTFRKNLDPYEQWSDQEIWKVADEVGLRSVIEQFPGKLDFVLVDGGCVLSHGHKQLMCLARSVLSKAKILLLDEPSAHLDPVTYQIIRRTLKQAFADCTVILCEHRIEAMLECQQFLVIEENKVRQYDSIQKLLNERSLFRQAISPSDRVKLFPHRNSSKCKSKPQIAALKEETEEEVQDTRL

The target in experiment [2] is T1, Cystic fibrosis transmembrane conductance regulator. Kind of experiment: Inhibition of human CFTR expressed in rat FRT cells coexpressing halide indicator YFP-H148Q assessed as inhibition of halide influx at 5 uM preincubated for 15 mins by FLIPR. The class given is cell-based. The method in brief:
as §1
Target sequence in this assay (P13569 whole entry, looked up): as above

The target is the same in experiment [3]. The experiment in a line: Inhibition of CFTR. The method in brief:
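Ussing-chamber apical membrane current in CFTR-expressing FRT cells under a chloride gradient: apical 75 mM NaCl/75 mM Na gluconate, basolateral 150 mM NaCl, pH 7.3. Basolateral membrane permeabilized with 250 µg/mL amphotericin B, air-bubbled, 37 °C. CFTR activated by 100 µM CPT-cAMP, then compound added at increasing concentrations. Dose–response, SE n = 4.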
Target sequence in this assay (P13569 whole entry): as the sequence (P13569 whole entry, looked up) above

For experiment [4] the target is unchanged. The experiment in a line: Inhibition of human CFTR expressed in rat FRT cells assessed as inhibition of CPT-cAMP-induced apical membrane current in presence of transepithelial chloride gradient and basolateral membrane permeabilization with amphotericin B by short-circuit current analysis. The class given is cell-based. The essentials:
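FRT cells stably coexpressing human wild-type CFTR, mounted in Ussing chambers. Apical 75 mM NaCl/75 mM Na gluconate, basolateral 150 mM NaCl (pH 7.3), basolateral membrane permeabilized with 250 µg/mL amphotericin B, air-bubbled, 37 °C. CFTR activated by 100 µM CPT-cAMP, then increasing inhibitor concentrations added cumulatively. Apical current recorded continuously; dose–response, SE n = 4.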
Target sequence in this assay (P13569 whole entry): as the sequence (P13569 whole entry, looked up) above

Experiment [5] shares this target. The experiment in a line: Inhibition of CFTR in nonpermeabilized human bronchial epithelial cells assessed as inhibition of forskolin and IBMX-induced chloride current at by short-circuit current analysis. The experiment is classed as cell-based, Epithelial cell. The essentials: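 Ussing chamber short-circuit current in nonpermeabilized primary human bronchial epithelial cells on inserts; Krebs-bicarbonate both sides, bubbled with 5% CO2 in air, 37 °C. CFTR maximally activated by 10 µM forskolin plus 100 µM IBMX, then inhibitor added; current recorded continuously with voltage clamp.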
Target sequence in this assay (P13569 whole entry): as the sequence (P13569 whole entry, looked up) above

In experiment [6] the test system is Epithelial cell. The experiment in a line: Inhibition of calcium-activated chloride channel in CFTR deficient human bronchial epithelial cells assessed as inhibition of UTP-induced chloride current at 10 uM. The class given is cell-based. The method in brief: (§2)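 Ussing-chamber short-circuit current in cystic fibrosis (CFTR-deficient) human bronchial epithelial cells, Krebs-bicarbonate both sides, 5% CO2 in air, 37 °C. ENaC blocked with 10 µM amiloride. Calcium-activated chloride channels stimulated with 100 µM UTP, compound added as indicated.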

For experiment [7], the system named is Epithelial cell. The experiment in a line: Inhibition of calcium-activated chloride channel in CFTR deficient human bronchial epithelial cells assessed as inhibition of UTP-induced chloride current at 20 uM. The class given is cell-based. The method in brief: as §2
Experiment [8] concerns CHO-K1. Kind of experiment: Effect on basal cAMP production in CHOK1 cells at 10 uM. The experiment is classed as functional, cell-based. The conditions noted are these: Cricetulus griseus. The essentials: (§3)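 cAMP measured in CHO-K1 cells under basal conditions and after 20 µM forskolin, with or without compound at 10 µM; SE, n = 4.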
(In general: Changes in cAMP serve as a functional read-out for many G protein-coupled receptors.)

Experiment [9] deals with CHO-K1. Kind of experiment: Effect on forskolin-induced cAMP production in CHOK1 cells at 10 uM. The conditions noted are these: Cricetulus griseus. The experiment is classed as functional, cell-based. The essentials: as §3
Experiment [10] deals with Kidney. Kind of experiment: Reduction in cyst expansion in 8-Br-cAMP treated embryonic mouse kidney organ culture model of polycystic kidney disease by transmission light microscopy. The class given is functional, tissue-based. The method in brief: (§4)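 E13.5 mouse metanephroi cultured on porous inserts in defined DMEM/Ham's F-12 (insulin, transferrin, selenium, prostaglandin E, T3) at 37 °C. Medium with 100 µM 8-Br-cAMP, with or without compound, replaced every 12 h. After 4 days, cyst area fraction measured by transmission light microscopy (SE, 6–8 kidneys), or paraffin sections H&E-stained (three kidneys per condition).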

In experiment [11] the test system is Kidney. Kind of experiment: Reduction in size of preformed cysts in 8-Br-cAMP treated embryonic mouse kidney organ culture model of polycystic kidney disease by transmission light microscopy. The class given is functional, tissue-based. The method in brief: (§5)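 E13.5 mouse metanephroi in defined organ-culture medium with 100 µM 8-Br-cAMP, changed every 12 h, 37 °C. Compound (5 µM) added at day 3 to kidneys with preformed cysts. Cyst area fraction by transmission light microscopy at day 5, six kidneys, SE.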

Experiment [12] concerns Kidney. The experiment in a line: Inhibition of cyst formation in 8-Br-cAMP treated embryonic mouse kidney organ culture model of polycystic kidney disease at 0.5 uM by transmission light microscopy. The class given is functional. The essentials: as §4
Experiment [13] has as its system Kidney. The experiment in a line: Inhibition of cyst formation in 8-Br-cAMP treated embryonic mouse kidney organ culture model of polycystic kidney disease at 2.5 uM by transmission light microscopy. The experiment is classed as functional, tissue-based. The essentials:
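E13.5 mouse metanephroi cultured on porous inserts in defined DMEM/Ham's F-12 (insulin, transferrin, selenium, prostaglandin E, T3) at 37 °C. Medium with 100 µM 8-Br-cAMP, with or without inhibitor, replaced every 12 h. After 4 days, transmission light micrographs scored as fractional kidney area occupied by cysts (6–8 kidneys, SE).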

The subject of experiment [14] is Kidney. The experiment in a line: Inhibition of cyst formation in 8-Br-cAMP treated embryonic mouse kidney organ culture model of polycystic kidney disease at 5 uM by transmission light microscopy. The class given is functional, tissue-based. The essentials:
as §4

The subject of experiment [15] is Kidney. The experiment in a line: Reduction in cyst size in 8-Br-cAMP treated embryonic mouse kidney organ culture model of polycystic kidney disease by hematoxylin and eosin staining after 4 days. The class given is functional, tissue-based. The method in brief: as §4
Experiment [16] concerns Kidney. Kind of experiment: Reduction in fluid accumulation in 3 days 8-Br-cAMP treated embryonic mouse kidney organ culture model of polycystic kidney disease at 5 uM after 1 or 2 days by transmission light microscopy. The experiment is classed as functional, tissue-based. The method in brief: as §5
In experiment [17] the target is T1, Cystic fibrosis transmembrane conductance regulator. The conditions noted are these: T84, 10 uM.
Target sequence in this assay (P13569 whole entry, looked up): as above
For experiment [18] the target is unchanged. The conditions noted are these: Epithelial cell, 10 uM.
Target sequence in this assay (P13569 whole entry, looked up): as above
For experiment [19] the target is unchanged. As to conditions: FRT, 0.5 uM.
Target sequence in this assay (P13569 whole entry, looked up): as above

SMILES strings stand for the structures. Activity calls are given as the source filed them. No cut-off for these calls is given here.

In general, inhibition refers to the percentage by which the read-out fell short of the control. On to `Cc1cccc(-c2c3c(=O)n(C)c(=O)n(C)c3c3n2-c2ccccc2NC3c2cccc(F)c2)c1` (stereo unspecified), for which the inhibition came out at 93% in experiment [1] and 53% in experiment [2].

As to `Cc1cccc(-c2c3c(=O)n(C)c(=O)n(C)c3c3n2-c2ccccc2NC3c2ccc(O)cc2)c1` (stereo unspecified), the inhibition in experiment [1] is 94%; in experiment [2] it was 71%.

For `Cc1cccc(C2Nc3ccccc3-n3c(-c4ccccc4C)c4c(=O)n(C)c(=O)n(C)c4c32)c1` (stereo unspecified), the inhibition in experiment [1] was determined as 100%; in experiment [2], 46%.

Turning to `Cn1c(=O)c2c(-c3ccccc3)n3c(c2n(C)c1=O)C(c1ccccc1F)Nc1ccccc1-3` (stereo unspecified), the inhibition in experiment [1] was determined as 81%; in experiment [2], 61%.

For the compound `Cc1ccc(C2Nc3cc(C)c(C)cc3-n3c(-c4ccccc4F)c4c(=O)n(C)c(=O)n(C)c4c32)o1` (stereo unspecified), the inhibition in [1] was determined as 87%; in experiment [2], 80%.

With `Cn1c(=O)c2c(-c3ccccc3)n3c(c2n(C)c1=O)C(c1ccccc1)Nc1ccccc1-3` (stereo unspecified), the inhibition is 92% in [1] and 61% in experiment [2].

For the compound `COc1cccc(C2Nc3ccccc3-n3c(-c4ccccc4)c4c(=O)n(C)c(=O)n(C)c4c32)c1` (stereo unspecified), the inhibition in [1] is 86%; in experiment [2], 63%.

With `COc1cccc(C2Nc3ccccc3-n3c(-c4ccccc4C)c4c(=O)n(C)c(=O)n(C)c4c32)c1` (stereo unspecified), the inhibition is 94% in experiment [1] and 62% in experiment [2].

Consider `Cn1c(=O)c2c(-c3ccccc3F)n3c(c2n(C)c1=O)C(c1cccc(Cl)c1)Nc1ccccc1-3` (stereo unspecified), for which the values for the inhibition in experiment [1] and in [2] were 98% and 70%, respectively.

Turning to `Cn1c(=O)c2c(-c3ccccc3)n3c(c2n(C)c1=O)C(c1cccc([N+](=O)[O-])c1)Nc1ccccc1-3` (stereo unspecified), the inhibition in experiment [1] turned out to be 90%; in [2], 60%.

The term IC50 denotes the point on the concentration scale where inhibition reaches its midpoint. On to `O=C(O)c1ccc(/C=C2\SC(=S)N(c3cccc(C(F)(F)F)c3)C2=O)cc1`, for which the IC50 in experiment [3] was determined as 300 nM.

Regarding `Cc1cccc(-c2c3c(=O)n(C)c(=O)n(C)c3c3n2-c2ccccc2NC3c2cccc([N+](=O)[O-])c2F)c1` (stereo unspecified), the inhibition is 94% in experiment [1] and 61% in experiment [2].

As for `Cc1ccccc1-c1c2c(=O)n(C)c(=O)n(C)c2c2n1-c1ccccc1NC2c1cccc([N+](=O)[O-])c1` (stereo unspecified), the values for the inhibition in experiment [1] and in experiment [2] were 96% and 64%, respectively.

As to `Cn1c(=O)c2c(-c3ccccc3)n3c(c2n(C)c1=O)C(c1cccc(F)c1F)Nc1ccccc1-3` (stereo unspecified), the inhibition in [1] turned out to be 93%; in [2], 72%.

Take `Cc1ccc(C2Nc3ccccc3-n3c(-c4ccccc4)c4c(=O)n(C)c(=O)n(C)c4c32)o1` (stereo unspecified): the inhibition in experiment [1] worked out at 97%; in [2] it was 87%; in experiment [17] it was 100%; in [18], 100%; in [19] it was 65%. Also, the figures for the IC50 in [4] and in experiment [5] were 90 nM and below 1000 nM, respectively. The outcome in the experiment with Epithelial cell [6], in the experiment on Epithelial cell [7], in the experiment with CHO-K1 [8] and with CHO-K1 [9] was inactive. Moreover, the result in the experiment with Kidney [10], with Kidney [11] and with Kidney [14] was Active. For the same compound, the inhibition at 0.5 µM with Kidney [12] was 60%. For the same compound, the inhibition entry in the experiment on Kidney [13], in the experiment on Kidney [15] and with Kidney [16] was “Active” each time.

Regarding `COc1cccc(C2Nc3ccccc3-n3c(-c4ccccc4F)c4c(=O)n(C)c(=O)n(C)c4c32)c1` (stereo unspecified), the inhibition amounted to 97% in [1] and 62% in [2].

On to `COc1cc(O)ccc1C1Nc2ccccc2-n2c(-c3ccccc3)c3c(=O)n(C)c(=O)n(C)c3c21` (stereo unspecified), for which the inhibition in experiment [1] was determined as 56%; in [2] it was 5%.

In experiment [3], `O=C(CNc1ccc2ccccc2c1)N/N=C/c1cc(Br)c(O)c(Br)c1O` showed a half-inhibitory concentration (IC50) of 5000 nM.

On to `Cc1ccc(C2Nc3cc(C)c(C)cc3-n3c(-c4ccccc4)c4c(=O)n(C)c(=O)n(C)c4c32)o1` (stereo unspecified), for which the inhibition in experiment [1] turned out to be 90%; in [2], 84%.

In the case of `Cc1ccccc1-c1c2c(=O)n(C)c(=O)n(C)c2c2n1-c1ccccc1NC2c1ccccc1` (stereo unspecified), the inhibition in experiment [1] turned out to be 97%; in experiment [2] it was 51%.

Consider `Cc1cccc(-c2c3c(=O)n(C)c(=O)n(C)c3c3n2-c2ccccc2NC3c2ccc(C)o2)c1` (stereo unspecified), for which the inhibition in experiment [1] came out at 98%; in experiment [2], 82%.

Take `COc1cccc(C2Nc3ccccc3-n3c(-c4cccc(C)c4)c4c(=O)n(C)c(=O)n(C)c4c32)c1` (stereo unspecified): the inhibition in experiment [1] worked out at 98%; in experiment [2], 73%.

For the compound `Cc1cc2c(cc1C)-n1c(-c3ccccc3)c3c(=O)n(C)c(=O)n(C)c3c1C(c1ccc(O)cc1)N2` (stereo unspecified), the inhibition in experiment [1] amounted to 99%; in experiment [2] it was 80%.

Consider `Cc1cccc(-c2c3c(=O)n(C)c(=O)n(C)c3c3n2-c2ccccc2NC3c2ccccc2F)c1` (stereo unspecified), for which the inhibition was 80% in experiment [1] and 67% in experiment [2].

`Cn1c(=O)c2c(-c3ccccc3)n3c(c2n(C)c1=O)C(c1ccc(O)cc1)Nc1ccccc1-3` (stereo unspecified): the results for the inhibition in [1] and in experiment [2] were 86% and 64%, respectively.

As to `Cc1ccc(C2Nc3ccccc3-n3c(-c4ccccc4C)c4c(=O)n(C)c(=O)n(C)c4c32)o1` (stereo unspecified), the values for the inhibition in experiment [1] and in experiment [2] were 97% and 86%, respectively.
